This is a sample that favours compounds with a hit; in the whole collection about 5.8% have one here.
PLK1 inh = blocks human PLK1 kinase activity | P53350 | recombinant PLK1 kinase, TR-FRET peptide phosphorylation | inhibition, % at 10 µM | 97,000 compounds, 0.53% hits | AID 619;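 active means inhibition of 50% or more in the single-concentration screen; inactive means inhibition below 50%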;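 further: 0% = DMSO max control and 100% = H-89 dihydrochloride min control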
Cav3 T inh = human Cav3.2 channel inhibition, primary screen; O95180; Cav3.2-expressing cells, Fluo-4 calcium fluorescence FDSS; stronger effect = lower value; B-score at 10 µM; 100,000 compounds, 4% hits;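 active means single-dose well whose peak fluorescence ratio is a statistical outlier from its plate by either plate-standardised score or position-corrected B-score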
FAK inh = inhibitors of human focal adhesion kinase. biochemical FAK kinase activity assay. Q05397. AID 727. 97,000 compounds, 0.84% hits. inhibition, %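 (tested at 7 µM)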; in the data active means inhibition above about 19%;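 further: 0% = DMSO and 100% = reference compound high control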
Rev-RRE block = disrupts HIV-1 Rev binding to RRE RNA; Rev peptide-RRE RNA binding, FRET; 97,000 compounds, 0.79% hits; P05866; inhibition, % at 8 µM; AID 704;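 active means inhibition above the screen-wide mean plus 3 SD, cut at about 35% in these data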;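 further: 0% = median DMSO wells and 100% = median Neomycin B control wells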
Target sequence (P05866 whole entry, looked up): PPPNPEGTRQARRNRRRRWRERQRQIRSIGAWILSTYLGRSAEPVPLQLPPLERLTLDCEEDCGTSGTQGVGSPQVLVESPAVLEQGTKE
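Test system: labelled RRE RNA duplex and labelled Rev peptide. Times: 5 min compound–RNA preincubation, then 15 min with peptide, 25 °C. Doses: single-dose 8 µM. Measured by: FRET, excitation 480 nm, emission 540 nm donor and 671 nm acceptor. Measure: % inhibition of FRET ratio versus controls.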
PLK1 PBD inh = inhibitors of human Plk1 polo box domain binding; AID 693; 97,000 compounds, 0.13% hits; Plk1 PBD phosphopeptide binding, fluorescence polarization; inhibition, %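 (tested at about 20 µM)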; in the data active means inhibition above about 34%, passing the limit was not always enough
PTK2B oligo ant = antagonists of human Pyk2 oligomerization; 99,000 compounds, 0.83% hits; Q293 cells, Pyk2 FERM NanoBiT luminescence; stronger effect = lower value; AID 1347419; Q14289; z-score (the deposit names both 25 µM and 10 µM);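 active means Z-score of -3 or lower, scaled per plate to the spread of control and sample wells; inactive means z-score above -3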;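 further: negative z-score means lost luminescence so less FERM oligomerization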
* hit, by the source's call; x = no result shown; [ ] = remark or other dose.

SMILES	PLK1 inh	Cav3 T inh	FAK inh	Rev-RRE block	PLK1 PBD inh	PTK2B oligo ant
CCOC(=O)c1cnn(CCOC(=O)C2CC2)c1NC(=O)C1CC1	-2	-3.6*	1	2	0	0.08
Cc1ccc(-n2c(Cc3cccn3C)nnc2SCC(=O)NCc2ccc3c(c2)OCO3)cc1	-10	-5*	-1	2	2	-0.38
CCc1ccc(C2CC(=O)NC(SCC(=O)OC(C)C)=C2C#N)cc1 (stereo unspecified)	2	-8.4*	-5	10	-21	x
COCCOC(=O)C1=C(C)NC(=O)N(C(C)=O)C1c1ccc(Cl)cc1 (stereo unspecified)	1	-0.22	8	7	-10	-1.6
Cc1ccc(-c2nnn(CC(=O)N(Cc3ccco3)C(C(=O)NC(C)(C)C)c3cccs3)n2)o1 (stereo unspecified)	-5	-6.3*	-2	2	-13	-0.19
CCc1[nH]nc2c1C1(C(=O)N(Cc3ccccc3)c3ccccc31)C(C#N)=C(N)O2 (stereo unspecified)	-4	-1.6	-1	14	-13	-1.3
CC(=O)c1c(C(C)=O)c(C)n(-c2ccc(C)c(NC(=O)c3ccccc3Cl)c2)c1C	-2	1.9	3	9	-1	-0.22
C=CCn1c(SCC(=O)N2CCOCC2)nc(O)c(Cc2ccccc2)c1=O	-10	-0.75	-5	3	7	0.42
Cc1ccc2nc(C3CCN(S(=O)(=O)c4ccc5ccccc5c4)CC3)[nH]c2c1	-1	-2.1	2	18	6	-0.87
C=CCn1c(SC(C)C(=O)NCCC2=CCCCC2)nc2ccccc2c1=O (stereo unspecified)	-12	-6.1*	1	5	-18	0.62
Cc1ccc(CNc2ccc3c(c2)OCO3)cc1	-6	-0.45	4	75*	-50	-1.2
Cc1ccc(C)c(Cn2c(CO)nc3ccccc32)c1	-1	-6.4*	1	2	-1	1
COc1ccc(OCCSc2nnc(CC(=O)Nc3cccc(Cl)c3Cl)n2C)cc1	5	-4*	-1	8	-23	1.5
Cc1ccccc1-c1ccc(=O)n(CC(=O)Nc2ccc(N3CCOCC3)cc2)n1	x	-0.037	x	x	x	-0.15
CCCCC(CCC(=O)Nc1ccc(C(=O)OC)cc1)C(=O)O (stereo unspecified)	-14	0.12	3	-1	-24	0.96
COCCNC(=O)C(c1ccco1)N(C(=O)Cn1nnc2ccccc21)c1ccccc1C (stereo unspecified)	-2	0.71	-2	2	-11	-0.08
C=CCn1c(SCC(=O)NCc2cccs2)nnc1C1CCCCC1	x	0.16	x	x	x	0.66
CC(C)Cn1c(C(C)C)nc([N+](=O)[O-])c1Sc1ccc(Cl)cn1	-8	-5.8*	-2	7	17	-0.86
Cc1ccc(-c2nc(CSCC(=O)N3CCN(C(=O)c4ccco4)CC3)c(C)o2)cc1	-5	0.81	-3	0	-3	x
O=C(CCc1nc(-c2ccccc2)c(-c2ccccc2)o1)OCc1ccc(Br)cc1	1	-3.5	-2	10	3	0.28
CC1(C)Cc2c(sc3c2c(=N)n(Cc2ccco2)c(=O)n3CC(=O)Nc2cccc(Cl)c2)CO1	x	-5.2*	x	x	x	-0.15
N=C1C(c2nc(-c3ccc(F)cc3)cs2)=C(O)CN1Cc1ccc(Cl)cc1	-11	-0.084	10	11	-11	-0.27
O=C(NNC1=C(C(=O)C(F)(F)F)CCC1)c1cccc(Cl)c1	-5	-7.6*	-3	2	-17	0.45
Cc1ccc(NC(=O)c2cc(S(=O)(=O)N3CCOCC3)ccc2F)c(C)c1	x	0.16	x	x	x	0.47
CC(C)C[C@H](NC(=O)c1nc[nH]c1C(=O)NCc1ccccc1)C(=O)OCc1ccccc1	x	-0.077	x	x	x	x
SMILES	PLK1 inh	Cav3 T inh	FAK inh	Rev-RRE block	PLK1 PBD inh	PTK2B oligo ant
O=C(c1ccccc1F)N(Cc1ccc2c(c1)OCO2)Cc1cc2cc3c(cc2n2nnnc12)OCO3	-6	-1.4	0	9	-29	-2.6
COc1ccc(NCc2nnc(SCC(=O)NCc3ccco3)n2-c2ccccc2OC)cc1	-24	0.94	-2	-1	1	1.1
O=C1OCCC1Sc1nc(-c2ccccc2)cs1 (stereo unspecified)	-9	0.041	0	1	0	1.6
Cc1nc2ccccc2c(=O)n1/N=C/c1cn(-c2ccccc2)nc1-c1cccs1	-4	-4*	4	0	-35	-1.1
COc1cccc(-c2nnc(SCC(=O)N3CCCc4ccccc43)o2)c1	-14	x	5	10	-35	0.45
CCOC(=O)c1cc2sccc2n1CC(=O)Nc1ccc2c(c1)OCCO2	-13	-0.055	-2	0	11	-3.9*
CCOC(=O)CSc1nnc(CNc2cccc(Cl)c2)n1-c1ccccc1	-18	-5.6*	2	6	17	-0.16
Cc1csc(SCC(=O)Nc2nc(-c3ccccc3)cs2)n1	-5	-6*	2	9	16	0.69
COc1ccc(-c2nnc(-c3ccc(N)cc3)o2)cc1	-13	0.2	-2	4	-5	-1.7
O=C1c2cnc3nc(SCc4ccc(Cl)cc4)nn3c2CC2c3ccccc3CCN12 (stereo unspecified)	-9	-6.3*	2	0	13	1.6
CCC(C)Oc1cccc(C(=O)Nc2ccccc2N2CCOCC2)c1 (stereo unspecified)	-10	-5.3*	-1	11	-2	-3
O=C(CCn1c(=S)[nH]c2ccccc2c1=O)NCC1CCCO1 (stereo unspecified)	0	-4.5*	-1	5	23	0.02
COc1ccc(NC(=S)NC(NC(=O)c2cccc(C)c2)C(Cl)(Cl)Cl)c([N+](=O)[O-])c1 (stereo unspecified)	-9	-6.7*	2	3	6	-0.44
COc1cc(/C=C/C(=O)CC(=O)/C=C/c2ccc(O)c(OC)c2)ccc1O	x	-4.2*	x	x	x	x
Cc1ccc(Cl)cc1N1CCN(C(=O)C2(S(=O)(=O)c3ccc(Cl)cc3)CC2)CC1	-7	-6.1*	-1	2	3	0.85
C=CCn1c(SCC(=O)N2CC(=O)Nc3ccccc32)nc2scc(-c3ccccc3)c2c1=O	-2	-7.2*	-4	11	11	-2.4
O=C(O)CC1C(=O)NCCN1Cc1ccc(F)c(F)c1 (stereo unspecified)	65*	0.38	0	3	-14	x
Brc1ccc(-c2nnc3n2-c2ccccc2CC3)cc1	x	-0.25	x	x	x	0.97
CC(C)N(C(=O)CSc1nn2c(=O)c(C(C)(C)C)nnc2s1)c1ccccc1	3	-10*	-2	8	3	-1
CCn1c(-c2ccccc2Cl)nn(CC(=O)Nc2ccccc2C)c1=S	1	0.82	-7	-2	14	-0.17
Cc1cc(NC(=O)CSc2c(C)[nH]c3ccccc23)no1	x	-5.6*	x	x	x	x
CC(c1ccccc1)N1CCn2c(nc3cc(NC(=O)NC4CCCCC4)ccc32)C1 (stereo unspecified)	-14	-1.2	6	8	-28	-0.23
CC1CCCN(c2nc3c(c(=O)[nH]c(=O)n3C)n2CCCc2ccccc2)C1 (stereo unspecified)	x	-5.6*	x	x	x	x
Cc1cccc(C)c1NC(=S)NC(=O)CCc1ccccc1	-17	-2.3	-4	-1	23	2
Cc1nn(C(=O)c2cc3sccc3[nH]2)c(C)c1C	-14	-0.35	7	9	-29	-0.92

Screening data as filed in PubChem.
